From ChEMBL document CHEMBL1153231, “Novel thioamide derivatives as neutral CB1 receptor antagonists” (Bioorg Med Chem Lett, 2010) come the findings set out here.

SMILES strings stand for the structures. ≈ marks a conversion by molar mass, not a printed value.

The nature of data set [1]: Aqueous solubility of the compound. It is filed as physicochemical.
The target of the next data set is Cannabinoid receptor 1 (Homo sapiens, UniProt P21554). The data set is described as follows: Agonist activity at human CB1 receptor assessed as stimulation of [35S]GTPgammaS binding. It is filed as functional.
Chain of Cannabinoid receptor 1 (P21554 whole entry): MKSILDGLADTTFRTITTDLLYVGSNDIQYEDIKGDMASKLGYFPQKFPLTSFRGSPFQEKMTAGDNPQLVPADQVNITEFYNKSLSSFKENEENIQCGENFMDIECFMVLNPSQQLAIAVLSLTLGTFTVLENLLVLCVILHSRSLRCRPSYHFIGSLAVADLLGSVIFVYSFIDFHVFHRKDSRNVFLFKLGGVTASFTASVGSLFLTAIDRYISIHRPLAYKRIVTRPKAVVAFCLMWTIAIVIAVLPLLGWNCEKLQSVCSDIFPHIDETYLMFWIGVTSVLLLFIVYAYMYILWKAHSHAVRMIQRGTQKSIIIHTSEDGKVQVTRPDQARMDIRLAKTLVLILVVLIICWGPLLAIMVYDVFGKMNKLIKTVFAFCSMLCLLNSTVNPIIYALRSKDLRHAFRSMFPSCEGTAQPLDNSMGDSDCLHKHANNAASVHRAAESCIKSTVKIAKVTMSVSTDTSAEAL
Data set [2] in a line: Plasma concentration in mouse at 20 umol/kg, po after 6 hrs. In kind it is ADME, organism-based. The essentials: (§1)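 Cafeteria-diet-induced obese mice were given repeated peroral doses. Plasma and brain tissue were sampled 0.5 h, 2 h and 6 h after the last dose, and after a 7-day washout. Levels of both the parent thioamide and its carboxamide counterpart were measured in the same samples. Plasma levels are per litre and brain levels per gram of tissue.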

The nature of data set [3]: Plasma concentration in mouse at 20 umol/kg, po after 2 hrs. It is filed as ADME, organism-based. The procedure, abridged:
as §1

The nature of data set [4]: Drug level in mouse brain at 20 umol/kg, po after 0.5 hrs. It is filed as ADME, organism-based. The procedure, abridged:
as §1

Data set [5] in a line: Drug level in mouse brain at 20 umol/kg, po after 6 hrs. It is filed as ADME, organism-based. The essentials:
as §1

Data set [6] can be described thus: Plasma concentration in mouse at 20 umol/kg, po after 0.5 hrs. It is filed as ADME, organism-based. The essentials: as §1
Data set [7] can be described thus: Drug level in mouse brain at 20 umol/kg, po after 2 hrs. In kind it is ADME, organism-based. The essentials:
as §1

Data set [8] is described as follows: Plasma concentration in mouse at 20 umol/kg, po after 7 days. In kind it is ADME, organism-based. The essentials: as §1
Data set [9] is described as follows: Drug level in mouse brain at 20 umol/kg, po after 7 days. It is filed as ADME, organism-based. The essentials:
as §1

Data set [10] relates to Mus musculus. The data set is described as follows: Reduction in body weight of diet induced obese C57BL/6 mouse at 20-60 umol/kg after 1 week relative to control. Details: scale not given: the % may be the effect or the level left. It is filed as functional. The essentials:
(§2)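 The test agents were given perorally to cafeteria-diet-induced obese mice over 1–3 weeks. Body weight was tracked as a percentage of initial body weight and compared with vehicle-treated animals.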

The test system of data set [11] is Mus musculus. The data set is described as follows: Reduction in body weight of diet induced obese C57BL/6 mouse at 20 umol/kg after 1 to 3 weeks relative to control. It is filed as functional. Details: scale not given: the % may be the effect or the level left. The essentials:
as §2

As to `O=C(NC1CCCCC1)c1cnc(-c2ccc(Cl)cc2)c(-c2ccc(Cl)cc2)n1`, the solubility in data set [1] is under 0.1 µM. In addition, at Cannabinoid receptor 1, the IC50 came out at 16.6 nM.
On to `FC1(F)CCC(NC(=S)c2cnc(-c3ccc(Cl)cc3)c(-c3ccc(Cl)cc3)n2)CC1`, for which the concentration in solution in data set [1] (solubility) came to 6.6 µM (≈ 3.16 µg/mL). In addition, at Cannabinoid receptor 1, the IC50 is 4.5 nM.
Turning to `COCc1nc(-c2ccc(Cl)cc2)c(-c2ccc(Cl)cc2)nc1C(=O)NC1CCC(F)(F)CC1`, the concentration at 6 h in data set [2] was 148 nM; in data set [5], 0.07 µmol/g. The concentration at 2 h in [3] turned out to be 153 nM; in [7], 0.08 µmol/g. The concentration at 0.5 h in data set [4] is 0.05 µmol/g; in [6] it was 136 nM. The same compound displayed a solubility in [1] of under 0.1 µM. Besides, the IC50 at Cannabinoid receptor 1 stood at 2.9 nM. The compound also returned a concentration at 168 h in [8] of 24 nM.
`COCc1nc(-c2ccc(Cl)cc2)c(-c2ccc(Cl)cc2)nc1C(=S)NC1CCC(F)(F)CC1`: the figures for the concentration at 6 h in [2] and in [5] were 137 nM and 0.14 µmol/g, respectively. Further, the figures for the concentration at 2 h in data set [3] and in data set [7] were 604 nM and 0.32 µmol/g, respectively. Moreover, the concentration at 0.5 h in data set [4] is 0.18 µmol/g; in data set [6], 403 nM. Moreover, the figures for the concentration at 168 h in data set [9] and in data set [8] were 0.05 µmol/g and 32 nM, respectively. This compound also returned a solubility in data set [1] of under 0.1 µM. In the data set on Mus musculus [10], this compound had an Activity of 85%. The IC50 at Cannabinoid receptor 1 is 2.4 nM.
On to `O=C(NC1CCC(F)(F)CC1)c1cnc(-c2ccc(Cl)cc2)c(-c2ccc(Cl)cc2)n1`, for which the solubility in data set [1] is under 0.1 µM. Moreover, the IC50 at Cannabinoid receptor 1 is 5.3 nM.
Take `S=C(NC1CCCCC1)c1cnc(-c2ccc(Cl)cc2)c(-c2ccc(Cl)cc2)n1`: in data set [1], the concentration in solution (solubility) came to 6.1 µM (≈ 2.7 µg/mL). The IC50 on Cannabinoid receptor 1 is 5.8 nM.
`Cc1c(C(=O)NN2CCCCC2)nn(-c2ccc(Cl)cc2Cl)c1-c1ccc(Cl)cc1` [RIMONABANT]: the figures for the concentration at 6 h in data set [2] and in data set [5] were 900 nM and 0.68 µmol/g, respectively. The concentration at 2 h was determined as 1950 nM in data set [3] and 1.69 µmol/g in data set [7]. Also, the Activity in the data set with Mus musculus [11] came to 85%. The concentration at 0.5 h in [4] came to 1.11 µmol/g; in data set [6] it was 1360 nM. Further, the solubility in [1] was under 1.1 µM.

Broadly, the solubility is the dissolved amount per volume that the medium holds. In general, IC50 refers to the concentration that inhibits the measured activity by half.
